Test results as given in publication PMC7482441 (Pharmacological Research, 2020).

How the values were obtained:
[1] = Population PK / non-compartmental analysis of plasma Rimeporide in DMD boys; assay type: in vivo, human; conditions: for half-life: male, human, plasma, po
Procedure, shortened: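 Sparse plasma sampling: Day 1 pre-dose, 0.5–1, 1–2, 2.5–3.5 and ~6 h post-dose; Day 28 at 0.5–1 and ~6 h. Drug was quantified by a validated LC–MS/MS method. A 3-compartment population model with absorption and first-order elimination was fitted in NONMEM, pooled with healthy-volunteer and heart-failure data.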

[2] = system: IGFBP1; assay: Circulating biomarker, baseline vs 4-week treatment; assay type: in vivo, human; conditions: 20 DMD patients, OLink, p-value 1.7e-8, FDR 4e-6
[3] = system: TR (Transferrin receptor); assay: as above; assay type: in vivo, human; conditions: 20 DMD patients, OLink, p-value 3.0e-6, FDR 0.0004
[4] = system: SCGB3A2; assay: as above; assay type: in vivo, human; conditions: 20 DMD patients, OLink, p-value 1.3e-5, FDR 0.001
[5] = system: CK MM (Creatine Kinase MM isoform); assay: as above; assay type: in vivo, human; conditions: 20 DMD patients, Electrophoresis, p-value 0.0009, FDR 0.24
[6] = system: MB (Myoglobin); assay: as above; assay type: in vivo, human; conditions: 20 DMD patients, OLink, p-value 0.0036, FDR 0.79
[7] = system: IGFBP6; assay: as above; assay type: in vivo, human; conditions: 20 DMD patients, OLink, p-value 0.0044, FDR 0.89
[8] = system: skeletal muscle; assay: NMRI of skeletal muscle; assay type: in vivo, human; conditions: dose escalation, 4-week treatment
Procedure, shortened: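 NMRI of both lower limbs was acquired locally at baseline and week 4 of oral treatment (50–300 mg TID, 4 ascending-dose cohorts). Indices were water T2 and fat fraction in skeletal muscle. Descriptive statistics were produced per cohort.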

[9] = system: sodium-proton exchanger isoform 1 (NHE-1); conditions: cited from earlier work

Compound: [H]/N=C(\N)NC(=O)c1cc(S(C)(=O)=O)c(S(C)(=O)=O)cc1C [Rimeporide]
- TAT (time above 500 ng/ml over 24 h) ([1]; Cohort 1, 150 to 225 mg daily oral, Day 1, mean, N 5): 6.6 h
- TAT (time above 500 ng/ml over 24 h) ([1]; Cohort 1, 150 to 225 mg daily oral, Day 28, mean, N 4): 8.4 h
- TAT (time above 500 ng/ml over 24 h) ([1]; Cohort 2, 300 to 450 mg daily oral, Day 1, mean, N 5): 17 h
- TAT (time above 500 ng/ml over 24 h) ([1]; Cohort 2, 300 to 450 mg daily oral, Day 28, mean, N 5): 15 h
- TAT (time above 500 ng/ml over 24 h) ([1]; Cohort 3, 450 to 600 mg daily oral, Day 1, mean, N 5): 18 h
- TAT (time above 500 ng/ml over 24 h) ([1]; Cohort 3, 450 to 600 mg daily oral, Day 28, mean, N 5): 16 h
- TAT (time above 500 ng/ml over 24 h) ([1]; Cohort 4, 600 to 900 mg daily oral, Day 1, mean, N 5): 19.0 h
- TAT (time above 500 ng/ml over 24 h) ([1]; Cohort 4, 600 to 900 mg daily oral, Day 28, mean, N 5): 18 h
- dose linearity of PK ([1]; DMD patients): dose linear
- accumulation with time ([1]; DMD patients, repeated dosing 4 weeks): no sign of any accumulation
- effect of fed condition on AUC24 ([1]; fed condition): no impact
- effect of fed condition on Cmax ([1]; fed condition): decrease
- exposure in children compared to healthy adults ([1]; in vivo): slightly higher exposure than in adults
- half-life ([1]; T1/2, Cohort 3, 450 to 600 mg daily oral, Day 1, mean, N 5): 234 min
- half-life ([1]; T1/2, Cohort 3, 450 to 600 mg daily oral, Day 28, mean, N 5): 226 min
- half-life ([1]; T1/2, Cohort 4, 600 to 900 mg daily oral, Day 1, mean, N 5): 234 min
- half-life ([1]; T1/2, Cohort 4, 600 to 900 mg daily oral, Day 28, mean, N 5): 225 min
- time post dose at which Cmax occurred ([1]; oral immediate release capsules, Days 1 and 28): 1 to 2 h
- IGFBP1: Term (TRT, linear mixed effect model, Day 28 vs Day 0) [2]: −2.7123
- TR: Term (TRT, linear mixed effect model, Day 28 vs Day 0) [3]: 0.5252
- SCGB3A2: Term (TRT, linear mixed effect model, Day 28 vs Day 0) [4]: −0.5466
- CK MM: Term (TRT, linear mixed effect model, Day 28 vs Day 0) [5]: −0.3886
- MB: Term (TRT, linear mixed effect model, Day 28 vs Day 0) [6]: −0.6763
- IGFBP6: Term (TRT, linear mixed effect model, Day 28 vs Day 0) [7]: −0.3144
- NMRI indices in skeletal muscle [8]: No notable change
- NHE-1 inhibition [9]: potent and selective inhibitor
